“Also recorded” adds a separate entry of the source.
Molecular target: T1, homomeric (CNGA1) rod CNG channel (Bos taurus, UniProt Q00194)
T1 sequence (Q00194 1-690): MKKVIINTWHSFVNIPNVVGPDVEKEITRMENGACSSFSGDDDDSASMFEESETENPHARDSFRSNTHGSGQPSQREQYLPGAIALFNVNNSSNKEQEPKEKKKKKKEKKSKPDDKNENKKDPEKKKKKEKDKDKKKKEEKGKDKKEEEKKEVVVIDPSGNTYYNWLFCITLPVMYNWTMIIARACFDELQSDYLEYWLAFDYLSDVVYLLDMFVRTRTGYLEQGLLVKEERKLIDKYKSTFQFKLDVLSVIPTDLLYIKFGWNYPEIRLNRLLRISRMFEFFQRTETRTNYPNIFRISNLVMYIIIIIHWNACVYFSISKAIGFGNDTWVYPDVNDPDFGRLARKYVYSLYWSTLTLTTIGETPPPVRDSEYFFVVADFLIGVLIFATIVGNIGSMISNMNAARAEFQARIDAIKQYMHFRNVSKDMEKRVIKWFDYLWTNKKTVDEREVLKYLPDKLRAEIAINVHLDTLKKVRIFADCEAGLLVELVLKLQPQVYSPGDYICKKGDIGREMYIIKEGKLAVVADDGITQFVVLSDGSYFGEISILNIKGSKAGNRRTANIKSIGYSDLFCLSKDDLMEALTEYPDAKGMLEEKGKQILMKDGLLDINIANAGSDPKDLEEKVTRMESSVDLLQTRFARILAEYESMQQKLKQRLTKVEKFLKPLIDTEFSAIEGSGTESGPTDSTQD
Format: biochemical, bovine
Details: saturating (2 mM) cGMP; for Inhibitory potency: result in words
Summary of the method: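 CNGA1 cRNA was injected into Xenopus oocytes (16°C, 3–12 d). Inside-out patches at room temperature were held in low-divalent Na solution (pH 7.2), with 2 mM cGMP intracellular and niflumic acid extracellular. Retinoid from ethanol stocks was mixed into the bath under dim light after phosphatase-driven affinity shifts finished. Current at +100 mV was taken at ~1 h steady state, leak-subtracted, normalized to pre-drug current, and Hill-fitted.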

Inhibitory potency | SMILES | Inhibition of current at 400 nM retinoid (400 nM, after 1 h, representative patch) | Inhibition of current at 10 μM retinoid (10 μM, after 1 h)
No inhibition | CC1=C(/C=C/C(C)=C/C=C/C(C)=C/C(=O)O)C(C)(C)CCC1 [RA, all-trans-retinoic acid] | did not inhibit; also recorded: no inhibition | 
No inhibition | CC(=O)/C=C/C1=C(C)CCCC1(C)C [β-ionone] |  | unable to inhibit; also recorded: no change in current
